What all share (type): functional, cell-based
Assay [1] concerns NCI-H460. The assay is described as follows: Cytotoxicity against human NCI-H460 cells by resazurin dye based Alamar blue assay. The essentials: (§1)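 Resazurin-based colorimetric (Alamar Blue) read-out of in vitro cytotoxicity in human cancer lines: NCI-H460 non-small-cell lung, SF-268 CNS glioma, MCF-7 breast, PC-3M metastatic prostate adenocarcinoma, MDA-MB-231 breast adenocarcinoma. Doxorubicin served as positive control and DMSO as negative control. Run in triplicate. Compounds tested up to 5.0 μM; IC50 values derived.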

For assay [2], the system named is SF-268. The assay is described as follows: Cytotoxicity against human SF268 cells by resazurin dye based Alamar blue assay. The essentials: as §1
(The colour change of resazurin is a common sign of viable cells or microbes.)

Assay [3] deals with MCF7. The assay is described as follows: Cytotoxicity against human MCF7 cells by resazurin dye based Alamar blue assay. A digest of the protocol:
as §1

Assay [4] deals with PC-3M. As to the kind of experiment: Cytotoxicity against human PC3M cells by resazurin dye based Alamar blue assay. A digest of the protocol:
as §1

Assay [5] concerns MDA-MB-231. The assay is described as follows: Cytotoxicity against human MDA-MB-231 cells by resazurin dye based Alamar blue assay. The essentials:
as §1

Some results are limits rather than exact numbers.

As usually defined, the IC50 is the concentration at which inhibition is half-maximal. Read a high IC50 as weaker potency in that assay. As to `COc1cc(O)c2c(c1)C(=O)c1cocc1C2=O` [MONOSPORASCONE], the IC50 in assay [1] was more than 5 µM; in assay [2] it was more than 5 µM; in assay [3] it was more than 5 µM; in assay [4], more than 5 µM; in assay [5], 3.8 µM.

As for `COc1cc(O)c2c(c1)C(=O)C(C)=CC2=O`, the IC50 was more than 5 µM in assay [1]; more than 5 µM in assay [2]; 3.1 µM in assay [3]; 4.9 µM in assay [4]; 1.2 µM in assay [5].

For `COc1cccc2c1C(=O)c1c(O)c3c(c(O)c1C2=O)C[C@@](O)(C(=O)CO)C[C@@H]3O[C@H]1C[C@H](N)[C@H](O)[C@H](C)O1` [DOXORUBICIN], the half-inhibitory concentration (IC50) in assay [1] is 0.4 µM; in assay [4], 0.2 µM; in assay [5] it was 0.6 µM.

Source of the values: ChEMBL document CHEMBL4251658, “Cytotoxic and Noncytotoxic Metabolites from Teratosphaeria sp. FL2137, a Fungus Associated with Pinus clausa” (J Nat Prod, 2018).
